The source of these data is paper PMC7078523 (Saudi Pharmaceutical Journal : SPJ, 2020).

A word on the AUC(0-t): it is exposure summed from dosing to a finite time, without extrapolation to infinity. A low value points to less exposure. The Cmax is the peak of the concentration-time curve. Usually Tmax stands for the time from dosing to the highest level. The term half-life denotes the time in which the quantity being followed falls by half. Higher therefore signals slow loss. For orientation: solubility means how much of the substance goes into solution per volume. Low readings indicate little dissolved substance, high ones much dissolved substance.

Converted amounts (≈) assume the structure as drawn.

The conditions of series [1]: cited from earlier work.
Series [2] is described as follows: In-vivo bioavailability. As to conditions: male, albino, rat, plasma, po, 15 mg/kg. Set-up: species or system rats. A digest of the protocol: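 Fasted male albino rats (300±25 g), 7 per group, single oral 15 mg/kg as 1 ml aqueous suspension by feeding tube with 10 ml water. Orbital sinus blood into heparin at 0–48 h; plasma stored at -80 °C. Acetonitrile protein precipitation, propranolol internal standard, LC-MS/MS over 10–6000 ng/mL. Non-compartmental parameters per rat; AUC0-48 by log-linear trapezoidal rule, kel from terminal slope, t1/2 = 0.693/kel.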

Series [3] in a line: In-vitro release study. The format is physicochemical.
Series [4] is described as follows: Phase solubility study of GRI with β-CD, NS2 and NS3. The format is physicochemical. Particulars: distilled water.

In the case of `COC1=CC(=O)C[C@@H](C)[C@]12Oc1c(Cl)c(OC)cc(OC)c1C2=O` [GRI, Griseofulvin], the “Biopharmaceutics Classification System (BCS) class” value in series [1] (ref Amidon et al., 1995) was “class II”. Further, the “log P (octanol/water)” value in series [1] (ref Arida et al., 2007) is on record as 2.15. Further, in series [2], the AUC(0-t) turned out to be 22500 ng·h/mL, the Cmax was found to be 1810 ng/mL, the time to peak (Tmax) came out at 2 h and the half-life was 20 h. This compound gave a k el in series [2] of 1.03e-05 s⁻¹. In addition, the “GRI cumulative percent released/dissolved after 2 hrs” value in series [3] (0.1 N HCl (pH 1.2), 37 °C, 50 rpm) is listed as 21.81 ± 0.07%. In series [3] (2 h 0.1 N HCl then 5 hrs phosphate buffer pH 7.4), the “GRI cumulative percent released/dissolved after 7 h” value turned out to be 27.43 ± 0.32%. Moreover, the “Dissolution efficiency (%D.E.)” value in series [3] (after 7 hrs) stood at 23.87%. Moreover, in series [3] (highest correlation coefficient (R^2)), the “Best fitted release kinetics model” value is listed as “Higuchi release kinetics model”. In addition, in series [4], the solubility was roughly 35 µM (≈ 12.3 µg/mL).
On to `CCC(C)n1ncn(-c2ccc(N3CCN(c4ccc(OCC5COC(Cn6cncn6)(c6ccc(Cl)cc6Cl)O5)cc4)CC3)cc2)c1=O` (stereo not shown) [itraconazole], for which the Aqueous solubility result in series [1] (physiological pH, ref Swaminathan et al., 2007) was “about 1 ng mL^−1”.
